Compound activity from PubChem BioAssay.
Sampled rows, rich in hits. Any-hit rate of the full collection: about 4.8%.
697 NFkB inh = inhibitors of PMA/ionomycin-induced NF-kB reporter, 697 cells, primary screen, B-cell NF-kB inhibitor project, cell-based, luminescence, uHTS | 697 B-cell NF-kB luciferase reporter, 16 h | AID 435022, 2010 | 330,000 tested, 0.33% active | inhibition, % at 4 µM; in the data active means inhibition above about 35%
T cruzi repl = inhibitors of intracellular T. cruzi growth, primary screen, luminescence, NIH3T3 host cells | T. cruzi beta-gal in NIH3T3, 90 h | inhibition, % (no concentration beside the values) | 300,000 tested, 1.4% active | AID 1885, 2009;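 active means mean inhibition across valid replicates above about 55%, limit read from the data; inconclusive means mean below that limit but half or more replicates reach it; inactive means mean below it, under half of replicates reach it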;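 further: signal also drops with host cell toxicity which is not excluded here; 0% = plate median of DMSO wells and 100% = zero luminescence signal; higher percent means less beta-gal luminescence so fewer parasites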
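Assay system: NIH/3T3 fibroblasts plus reporter T. cruzi. Amount: NIH/3T3 cells, 5,000 per well. Buffer or medium: DMEM, 2% fetal bovine serum. Doses: compound pinned at 50 nL/well, DMSO. Schedule: ≥90 h infection period, 3 h prior cell attachment. Signal: luminescent β-galactosidase signal after 60 min lysis. Read-out: parasite load inhibition, %.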
GPR7 antag = GPR7 receptor antagonists, primary screen, cell-based, fluorescence, single concentration. Neuropeptides B/W receptor type 1 (Homo sapiens), P48145. GPR7-expressing cells, fluorescence antagonist assay. inhibition, % at 4.4 µM. 290,000 tested, 1.1% active. AID 1861, 2009; in the data active means inhibition above about 16%, passing the limit was not always enough;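 further: cells stimulated with the agonist NPW; 0% = agonist with vehicle and 100% = vehicle without agonist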
Target sequence (P48145 whole entry, looked up): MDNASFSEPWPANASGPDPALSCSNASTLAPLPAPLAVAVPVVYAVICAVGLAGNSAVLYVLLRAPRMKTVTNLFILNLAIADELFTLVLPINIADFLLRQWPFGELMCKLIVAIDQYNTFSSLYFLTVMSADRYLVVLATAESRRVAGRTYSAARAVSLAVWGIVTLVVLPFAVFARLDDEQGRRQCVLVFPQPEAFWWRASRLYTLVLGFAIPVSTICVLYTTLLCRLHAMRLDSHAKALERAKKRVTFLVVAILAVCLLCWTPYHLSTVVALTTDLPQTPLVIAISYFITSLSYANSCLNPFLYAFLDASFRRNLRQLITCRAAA
Jurkat NFkB inh = inhibitors of induced NF-kB luciferase reporter, primary screen, TCR NF-kB activation inhibitor project, cell-based, luminescence, uHTS. inhibition, % at 4 µM. 330,000 tested, 0.53% active. Jurkat, PMA/ionomycin-induced NF-kB luciferase reporter. AID 435003, 2010; in the data active means inhibition above about 50%
HSF1 activator = HSF-1 activators, primary screen, NIH3T3-HGL cells, MG132 stress, luminescence, single point; NIH3T3-HGL HSF-1 luciferase reporter, 8 h; 100% = twice DMSO control signal; activation, % at 9 µM; 300,000 tested, 1.7% active; AID 504408, 2011;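 active means mean replicate activation of at least 50% with a set share of replicates each reaching 50%; inconclusive means only one of those two conditions met; inactive means mean below 50% and too few replicates reaching it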;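 further: 0% = median of the neutral control wells and 100% = twice that signal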
HSF1 inh = HSF1 inhibitors in luciferase reporter cells, primary screen, cell-based, NIH3T3, luminescence; NIH3T3-HGL HSE-luciferase, MG132-induced, luminescence 8 h; hits give low values; activity change, negative = inhibition, % at 7.5 µM (by protocol); 300,000 tested, 0.77% active; AID 2098, 2009;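 active means more than half of replicate wells show activity change below -50%, luminescence cut by over half; inconclusive means some wells, but at most half, below -50%; inactive means no replicate well below -50%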;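 further: luciferase reports HSF-1 transcriptional activity via heat shock element; 0% = median of DMSO wells and -100% = zero luminescence signal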
An asterisk follows results filed as active; ? = inconclusive; / = no result given.

SMILES	697 NFkB inh	T cruzi repl	GPR7 antag	Jurkat NFkB inh	HSF1 activator	HSF1 inh
CCN(Cc1ccncc1)C(=O)c1cc(COc2ccc(C)c(C)c2)on1	13	56*	-7	4	4	-1
CCOC(=O)c1c(C)[nH]c(C(=O)COC(=O)C2(C)CC2(Cl)Cl)c1C (stereo not given)	-30	25	-6	-40	56*	21
O=C(COC(=O)c1ccc(O)cc1)c1ccc2c(c1)OCCO2	-82	/	/	-80	/	/
Cc1ccc(OCC(=O)Nc2ccc(S(=O)(=O)N(C)C3CCN(C)CC3)cc2)c(C)c1	-21	61*	15	-16	6	0
Fc1ccc2cc(-c3ccsc3)ncc2c1	-84	/	/	-2	/	/
COC(=O)c1ccc(OC)c(CN2CCCN(Cc3ccc(F)cc3)S2(=O)=O)c1	-17	57*	7	9	29	0
CC(C)(C)OC(=O)NCCCC[C@H](NC(=O)c1nc[nH]c1C(=O)NC(c1ccccc1)c1ccccc1)C(=O)OC(C)(C)C	0	56*	-33	11	20	9
O=C(CSc1ccccc1)N1CCc2ccccc21	-131	-1	5	-97	59*	43
N#Cc1c(NCCCO)nc(NCc2ccccc2)c2c1CCN(Cc1ccccc1)C2	-80	35	-6	-26	7	-1
Cc1ccc(CNc2c(C=O)c(=O)[nH]c3ccccc23)cc1	1	-6	1	13	63*	17
CCOc1ccc(N=c2cc(-c3ccc(OC)cc3)oc3ccccc23)cc1	8	57*	-4	10	-41	-32
Cn1c(COc2ccc(Cl)cc2)nnc1SCC(=O)NC1CCCC1	11	-15	-9	2	-8	0
CCc1ccc(S(=O)(=O)NC2CC(C)(C)NC(C)(C)C2)cc1	5	-1	-8	3	14	1
O=S(=O)(c1ccc(F)cc1)N1CCN(c2ccc(-c3ccccc3)nn2)CC1	29	23	-2	8	9	1
O=C(c1cc(COc2ccc(F)cc2Cl)on1)N1CCCCCCC1	-5	9	15	-5	12	8
Cc1c(Cc2ccccc2)c(=O)oc2cc(OC(=O)c3ccccc3)ccc12	24	-15	-6	-4	6	4
c1csc(-c2csc3nc(CN4CCOCC4)nc(NCc4ccc5c(c4)OCO5)c23)c1	-23	57*	19*	-4	23	9
CCOc1ccc(CN2CCN(CC3=Cc4cccc(OC)c4OC3)CC2CCO)cc1 (stereo not given)	-2	56*	-1	25	7	-4
COc1cc2c(cc1OC)CN(c1nc(-c3cccnc3)nc3ccccc13)CC2	15	55*	-15	-8	7	0
CN(C)N1C(N)=C(C#N)C(c2cccnc2)C2=C1CCCC2=O (stereo not given)	6	-18	-5	10	16	3
COC(=O)c1c(C)[nH]c(C(=O)C(C)OC(=O)c2cnc(C)cn2)c1C (stereo not given)	2	/	/	-4	/	/
CCCCn1c(NC(=O)c2ccco2)c(S(=O)(=O)c2ccc(C)cc2)c2nc3ccccc3nc21	/	12	-7	/	137*	58
O=C(CCN1C(=O)/C(=C/c2ccccc2)SC1=S)Nc1cccnc1	6	1	-2	32	-23	-2
Cc1ccc(S(=O)(=O)c2nc(NCc3ccc4c(c3)OCO4)sc2Cl)cc1	8	61*	-12	7	2	1
Cc1ccc(CCNC(=O)C2CCCN(S(=O)(=O)N3CC(C)CC(C)C3)C2)cc1 (stereo not given)	-2	13	1	-12	19	7
SMILES	697 NFkB inh	T cruzi repl	GPR7 antag	Jurkat NFkB inh	HSF1 activator	HSF1 inh
Cc1ccccc1C1CCCN(C(=O)c2cc(COc3c(F)cccc3F)on2)C1 (stereo not given)	-9	9	-11	-5	3	0
Cn1c(CCN2CCCCC2)nc2cc(NC(=O)Nc3ccccc3)ccc21	-28	-15	-4	-14	58*	59
CCOc1ccc(NC(=O)CN(C)C(=O)C2CCCO2)cc1OCC (stereo not given)	-5	/	/	-10	/	/
COC(=O)C1=C(C)NC(=S)NC1c1ccc(-c2cccc(Cl)c2)o1 (stereo not given)	11	-2	-15	3	72*	44
COc1ccc(C(=O)COC(=O)c2cccnc2SC)cc1	-5	-9	-8	1	68*	57
Cc1noc(C)c1CCC(=O)N1CCCC(CCC(=O)NCc2ccc(F)c(F)c2)C1 (stereo not given)	-18	13	9	-19	25	1
O=C(O)c1cccc(-n2nnnc2SCc2ccccn2)c1	21	-10	19*	1	-11	-2
O=C(Nc1ccc(Cl)cc1)Nc1ccccc1C(=O)O	-178	-24	-7	-12	54*	24
COc1ccc(OCC(=O)Nc2ccc3c(c2)nc(CCn2ccccc2=O)n3C)cc1	12	-9	-9	-8	52*	10
Cc1cc(NC(=O)CSc2nc3cc(C(=O)NCCCOC(C)C)ccc3c(=O)n2Cc2ccco2)no1	16	1	-10	8	-14	-12
COc1cc(/C=N/N2CCOCC2)ccc1OCc1ccc(Cl)cc1	-4	8	-4	-105	80*	34
CN(CC(=O)Nc1cccc2ccccc12)C(=O)c1ccc(F)cc1F	14	/	/	-7	/	/
Cc1cc(NCCN2CCOCC2)c2ccc3ccccc3c2n1	0	65*	6	-63	2	1
COc1ccccc1C(=O)Nc1ccnn1C1CCN(Cc2cnc(N(C)C)s2)CC1	8	56*	-7	3	3	2
Cn1c(N/N=C/c2c[nH]c3ccccc23)nc2ccccc21	-28	8	1	-15	61*	36
CCOC(=O)c1cnc(SCc2ccc(C)cc2)nc1N	-57	13	-7	-25	?	32
COc1ccc(-n2nc(C(=O)NCC(=O)NCCCN3CCOCC3)c3ccccc3c2=O)c(OC)c1	2	-11	3	-7	13	-2
CCOC(=O)c1c(NC(=O)C[n+]2ccc(Cc3ccccc3)cc2)sc(C)c1C	17	59*	-3	-2	19	0
CCN(CC)S(=O)(=O)c1ccc(N2CCOCC2)c(NC(=O)COc2ccc(C#N)cc2)c1	-1	6	-7	-9	-1	-5
